According to ChEMBL document CHEMBL5724801, “EUbOPEN Chemogenomics Library - Multiplex” (2024):
Where “and” joins values, the source holds several entries; their conditions need not be identical. Equal values may be shown once.

Test system: HEK-293T
Assay: Multiplex assay against HEK293T
Type: toxicity, cell-based
Conditions: human
Procedure, shortened: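 At seeding, live cells were stained with Hoechst33342, BioTracker Green Microtubule Cytoskeleton Dye, MitoTracker Red and Annexin V Alexa Fluor 680. After compound addition they were imaged on a CQ1 microscope at 37°C and 5% CO2, and CellPathfinder machine-learning gating sorted them into Hoechst high-intensity objects or normal cells, with normal cells further split into healthy, pyknosed or fragmented nuclei and pyknosed cells into mitotic or apoptotic. Tubulin, mitochondrial-mass and membrane-permeability phenotypes are given as per cents of cells with healthy nuclei.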

[1] = 12 h, 1 µM, compound concentration 1 uM
[2] = 12 h, 10 µM, compound concentration 10 uM
[3] = 24 h, 1 µM, compound concentration 1 uM
[4] = 24 h, 10 µM, compound concentration 10 uM
[5] = 48 h, 1 µM, compound concentration 1 uM
[6] = 48 h, 10 µM, compound concentration 10 uM

CC[C@H]1OC(=O)[C@H](C)[C@@H](O[C@H]2C[C@@](C)(OC)[C@@H](O)[C@H](C)O2)[C@H](C)[C@@H](O[C@@H]2O[C@H](C)C[C@H](N(C)C)[C@H]2O)[C@@]2(C)CC(C)=C(O2)[C@H](C)[C@@H](O)[C@]1(C)O was tested, and the “Population Apoptotic (%)” value [1] was 35% and 45%, the “Population Fragmented Nuclei (%)” value [1] was 8% and 3% and the “Population Healthy Nuclei (%)” value [1] was 74% and 84%. The “Population Hoechst High Intensity Objects (%)” value [1] was 6% and 7%, the “Population Membrane Permeable-Phenotype (%)” value [1] was 0% and the “Population Mitochondria Different-Phenotype (%)” value [1] was 56% and 72%. For the same compound, the “Population Mitotic Cells (%)” value [1] was 64% and 54%, the “Population Normal (%)” value [1] was 93% and 92% and the “Population Pyknosed Nuclei (%)” value [1] was 17% and 11%. The “Population Tubulin-Different-Phenotype (%)” value [1] was 41% and 27%, the “Total Cell Count” value [1] was 367 and 300 and the “Population Apoptotic (%)” value [2] was 55% and 56%. For the same compound, the “Population Fragmented Nuclei (%)” value [2] was 8% and 11%, the “Population Healthy Nuclei (%)” value [2] was 71% and 72% and the “Population Hoechst High Intensity Objects (%)” value [2] was 13% and 10%. The “Population Membrane Permeable-Phenotype (%)” value [2] was 0%, the “Population Mitochondria Different-Phenotype (%)” value [2] was 87% and 91% and the “Population Mitotic Cells (%)” value [2] was 44% and 43%. For the same compound, the “Population Normal (%)” value [2] was 86% and 89%, the “Population Pyknosed Nuclei (%)” value [2] was 19% and 16% and the “Population Tubulin-Different-Phenotype (%)” value [2] was 76% and 77%. The “Total Cell Count” value [2] was 383 and 217, the “Population Apoptotic (%)” value [3] was 20% and 35% and the “Population Fragmented Nuclei (%)” value [3] was 8%. For the same compound, the “Population Healthy Nuclei (%)” value [3] was 78%, the “Population Hoechst High Intensity Objects (%)” value [3] was 3% and 6% and the “Population Membrane Permeable-Phenotype (%)” value [3] was 0%. The “Population Mitochondria Different-Phenotype (%)” value [3] was 35% and 49%, the “Population Mitotic Cells (%)” value [3] was 79% and 64% and the “Population Normal (%)” value [3] was 96% and 93%. The “Population Pyknosed Nuclei (%)” value [3] was 13% and 12%, the “Population Tubulin-Different-Phenotype (%)” value [3] was 24% and 22% and the “Total Cell Count” value [3] was 493 and 371. The “Population Apoptotic (%)” value [4] was 42% and 70%, the “Population Fragmented Nuclei (%)” value [4] was 9% and 10% and the “Population Healthy Nuclei (%)” value [4] was 75% and 71%. For the same compound, the “Population Hoechst High Intensity Objects (%)” value [4] was 11% and 10%, the “Population Membrane Permeable-Phenotype (%)” value [4] was 0% and the “Population Mitochondria Different-Phenotype (%)” value [4] was 74% and 87%. For the same compound, the “Population Mitotic Cells (%)” value [4] was 57% and 29%, the “Population Normal (%)” value [4] was 88% and 89% and the “Population Pyknosed Nuclei (%)” value [4] was 15% and 18%. For the same compound, the “Population Tubulin-Different-Phenotype (%)” value [4] was 75% and 80%, the “Total Cell Count” value [4] was 499 and 254 and the “Population Apoptotic (%)” value [5] was 30% and 21%. The “Population Fragmented Nuclei (%)” value [5] was 12%, the “Population Healthy Nuclei (%)” value [5] was 76% and 78% and the “Population Hoechst High Intensity Objects (%)” value [5] was 8% and 6%. For the same compound, the “Population Membrane Permeable-Phenotype (%)” value [5] was 0%, the “Population Mitochondria Different-Phenotype (%)” value [5] was 28% and 34% and the “Population Mitotic Cells (%)” value [5] was 69% and 78%. For the same compound, the “Population Normal (%)” value [5] was 91% and 93%, the “Population Pyknosed Nuclei (%)” value [5] was 11% and 9% and the “Population Tubulin-Different-Phenotype (%)” value [5] was 21% and 20%. The “Total Cell Count” value [5] was 718 and 584, the “Population Apoptotic (%)” value [6] was 50% and 53% and the “Population Fragmented Nuclei (%)” value [6] was 12%. For the same compound, the “Population Healthy Nuclei (%)” value [6] was 74% and 75%, the “Population Hoechst High Intensity Objects (%)” value [6] was 10% and 12% and the “Population Membrane Permeable-Phenotype (%)” value [6] was 1% and 0%. The “Population Mitochondria Different-Phenotype (%)” value [6] was 61% and 84%, the “Population Mitotic Cells (%)” value [6] was 50% and 46% and the “Population Normal (%)” value [6] was 89% and 87%. For the same compound, the “Population Pyknosed Nuclei (%)” value [6] was 12% and 11%, the “Population Tubulin-Different-Phenotype (%)” value [6] was 56% and 73% and the “Total Cell Count” value [6] was 671 and 300.

CCCOc1ccc2[nH]cc(C3=CCNCC3)c2n1.Cl was tested, and the “Population Apoptotic (%)” value [1] was 32% and 44%, the “Population Fragmented Nuclei (%)” value [1] was 5% and 6% and the “Population Healthy Nuclei (%)” value [1] was 81% and 82%. For the same compound, the “Population Hoechst High Intensity Objects (%)” value [1] was 5% and 4%, the “Population Membrane Permeable-Phenotype (%)” value [1] was 0% and the “Population Mitochondria Different-Phenotype (%)” value [1] was 41% and 52%. The “Population Mitotic Cells (%)” value [1] was 68% and 55%, the “Population Normal (%)” value [1] was 94% and 95% and the “Population Pyknosed Nuclei (%)” value [1] was 12% and 10%. The “Population Tubulin-Different-Phenotype (%)” value [1] was 39% and 21%, the “Total Cell Count” value [1] was 416 and 344 and the “Population Apoptotic (%)” value [2] was 43% and 55%. For the same compound, the “Population Fragmented Nuclei (%)” value [2] was 5% and 6%, the “Population Healthy Nuclei (%)” value [2] was 78% and 82% and the “Population Hoechst High Intensity Objects (%)” value [2] was 10% and 4%. For the same compound, the “Population Membrane Permeable-Phenotype (%)” value [2] was 0%, the “Population Mitochondria Different-Phenotype (%)” value [2] was 58% and 76% and the “Population Mitotic Cells (%)” value [2] was 56% and 44%. For the same compound, the “Population Normal (%)” value [2] was 89% and 95%, the “Population Pyknosed Nuclei (%)” value [2] was 15% and 11% and the “Population Tubulin-Different-Phenotype (%)” value [2] was 41%. The “Total Cell Count” value [2] was 446 and 387, the “Population Apoptotic (%)” value [3] was 28% and 35% and the “Population Fragmented Nuclei (%)” value [3] was 10% and 9%. The “Population Healthy Nuclei (%)” value [3] was 76% and 80%, the “Population Hoechst High Intensity Objects (%)” value [3] was 3% and 2% and the “Population Membrane Permeable-Phenotype (%)” value [3] was 0% and 1%. The “Population Mitochondria Different-Phenotype (%)” value [3] was 26% and 29%, the “Population Mitotic Cells (%)” value [3] was 71% and 64% and the “Population Normal (%)” value [3] was 96% and 97%. The “Population Pyknosed Nuclei (%)” value [3] was 12% and 9%, the “Population Tubulin-Different-Phenotype (%)” value [3] was 24% and 14% and the “Total Cell Count” value [3] was 558 and 425. For the same compound, the “Population Apoptotic (%)” value [4] was 39% and 51%, the “Population Fragmented Nuclei (%)” value [4] was 12% and 6% and the “Population Healthy Nuclei (%)” value [4] was 74% and 81%. The “Population Hoechst High Intensity Objects (%)” value [4] was 7% and 3%, the “Population Membrane Permeable-Phenotype (%)” value [4] was 0% and the “Population Mitochondria Different-Phenotype (%)” value [4] was 50% and 63%. For the same compound, the “Population Mitotic Cells (%)” value [4] was 60% and 48%, the “Population Normal (%)” value [4] was 92% and 96% and the “Population Pyknosed Nuclei (%)” value [4] was 12% and 11%. For the same compound, the “Population Tubulin-Different-Phenotype (%)” value [4] was 38% and 34%, the “Total Cell Count” value [4] was 583 and 502 and the “Population Apoptotic (%)” value [5] was 17% and 38%. The “Population Fragmented Nuclei (%)” value [5] was 13% and 9%, the “Population Healthy Nuclei (%)” value [5] was 79% and 82% and the “Population Hoechst High Intensity Objects (%)” value [5] was 2% and 1%. The “Population Membrane Permeable-Phenotype (%)” value [5] was 0% and 1%, the “Population Mitochondria Different-Phenotype (%)” value [5] was 15% and 20% and the “Population Mitotic Cells (%)” value [5] was 82% and 61%. For the same compound, the “Population Normal (%)” value [5] was 97% and 98%, the “Population Pyknosed Nuclei (%)” value [5] was 6% and 7% and the “Population Tubulin-Different-Phenotype (%)” value [5] was 12% and 9%. For the same compound, the “Total Cell Count” value [5] was 872 and 657, the “Population Apoptotic (%)” value [6] was 35% and 26% and the “Population Fragmented Nuclei (%)” value [6] was 14% and 13%. For the same compound, the “Population Healthy Nuclei (%)” value [6] was 76% and 80%, the “Population Hoechst High Intensity Objects (%)” value [6] was 6% and 5% and the “Population Membrane Permeable-Phenotype (%)” value [6] was 0%. For the same compound, the “Population Mitochondria Different-Phenotype (%)” value [6] was 41% and 37%, the “Population Mitotic Cells (%)” value [6] was 64% and 73% and the “Population Normal (%)” value [6] was 93% and 94%. The “Population Pyknosed Nuclei (%)” value [6] was 8% and 6%, the “Population Tubulin-Different-Phenotype (%)” value [6] was 23% and 20% and the “Total Cell Count” value [6] was 776 and 733.
